This is an account of results in ChEMBL document CHEMBL3785019, “Dihydropyrazole derivatives as telomerase inhibitors: Structure-based design, synthesis, SAR and anticancer evaluation in vitro and in vivo” (Eur J Med Chem, 2016).

Each structure is given as a SMILES string.

In assay [1] the target is Telomerase reverse transcriptase (Homo sapiens, UniProt O14746). Put plainly: Inhibition of telomerase in human MGC-803 cells after 24 hrs by TRAP-PCR-ELISA assay. The class given is cell-based. The procedure, abridged: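 Cells lysed in RIPA on ice for 30 min; extract incubated with TRAP mix at 25 °C for 30 min, then 35 PCR cycles. Products hybridized to DIG probe, captured on streptavidin, detected with peroxidase anti-DIG at 490 nm; mean±SD.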
Sequence of Telomerase reverse transcriptase (O14746 whole entry): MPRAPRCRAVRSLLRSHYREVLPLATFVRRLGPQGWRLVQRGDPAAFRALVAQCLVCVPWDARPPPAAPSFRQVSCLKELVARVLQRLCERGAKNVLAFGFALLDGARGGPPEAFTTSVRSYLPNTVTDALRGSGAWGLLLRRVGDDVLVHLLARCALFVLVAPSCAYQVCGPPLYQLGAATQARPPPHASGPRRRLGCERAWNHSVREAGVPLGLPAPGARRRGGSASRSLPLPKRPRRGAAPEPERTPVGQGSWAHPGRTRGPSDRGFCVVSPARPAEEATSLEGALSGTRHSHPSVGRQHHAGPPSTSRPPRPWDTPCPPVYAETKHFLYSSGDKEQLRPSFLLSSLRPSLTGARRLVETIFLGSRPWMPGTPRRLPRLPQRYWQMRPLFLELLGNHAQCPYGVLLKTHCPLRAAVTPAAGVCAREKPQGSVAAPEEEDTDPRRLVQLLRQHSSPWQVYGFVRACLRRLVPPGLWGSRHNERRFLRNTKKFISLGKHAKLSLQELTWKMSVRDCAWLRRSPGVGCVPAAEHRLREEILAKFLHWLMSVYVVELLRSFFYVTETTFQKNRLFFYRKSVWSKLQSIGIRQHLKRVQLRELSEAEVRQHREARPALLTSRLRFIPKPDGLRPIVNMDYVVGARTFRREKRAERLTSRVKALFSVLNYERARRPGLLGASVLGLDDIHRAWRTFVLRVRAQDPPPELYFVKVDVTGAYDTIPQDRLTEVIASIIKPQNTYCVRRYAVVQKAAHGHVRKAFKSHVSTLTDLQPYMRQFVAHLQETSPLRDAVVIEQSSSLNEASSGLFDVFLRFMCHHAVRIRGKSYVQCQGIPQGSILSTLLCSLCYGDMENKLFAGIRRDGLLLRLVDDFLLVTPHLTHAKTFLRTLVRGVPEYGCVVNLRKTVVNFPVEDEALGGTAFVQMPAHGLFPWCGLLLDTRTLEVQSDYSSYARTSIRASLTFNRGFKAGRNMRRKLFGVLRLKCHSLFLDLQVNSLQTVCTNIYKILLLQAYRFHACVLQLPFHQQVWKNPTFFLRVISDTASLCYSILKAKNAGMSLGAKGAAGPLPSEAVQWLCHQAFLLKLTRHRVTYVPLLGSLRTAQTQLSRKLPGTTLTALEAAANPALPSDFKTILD
A general note: In an ELISA, binding on a coated surface is turned into a signal by an enzyme label.

A short description of assay [2]: Cytotoxicity against human PC3 cells after 48 hrs by MTT assay. The assay is classed as functional, cell-based, PC-3. The procedure, abridged:
(§1)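 Tumor cells in log phase in RPMI 1640 + 10% FBS, seeded at 3×10^4 cells mL-1 and incubated 24 h (37 °C, 5% CO2). Test samples added at pre-set concentrations (6 wells each), doxorubicin as reference; 48 h exposure. MTT (2.5 mg·mL-1 in PBS) added for 4 h, formazan dissolved in DMSO, A570 read.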
For orientation: Formazan colour is commonly taken as a measure of viable cells.

The test system of assay [3] is HepG2. Put plainly: Cytotoxicity against human HepG2 cells after 48 hrs by MTT assay. The assay is classed as functional, cell-based. A digest of the protocol: as §1
The nature of assay [4]: Cytotoxicity against human MGC803 cells after 48 hrs by MTT assay. The assay is classed as functional, cell-based, MGC-803. A digest of the protocol: as §1
The subject of assay [5] is Bcap37. Put plainly: Cytotoxicity against human Bcap37 cells after 48 hrs by MTT assay. The class given is functional, cell-based. The procedure, abridged: as §1
Where [6] appears, read: Homo sapiens, PC-3, 48 h, read-out: IC50.
Setting [7] is: Homo sapiens, HepG2, 48 h, read-out: IC50.
Setting [8] is: Homo sapiens, MGC-803, 48 h, read-out: IC50.
[9] abbreviates: Homo sapiens, Bcap37, 48 h, read-out: IC50.

What is called IC50 is the point on the concentration scale where inhibition reaches its midpoint.

Regarding `COc1ccccc1C1CC(C)=NN1C(=O)C[N+]1(C)CCCC1` (stereo not given), the IC50 was found to be 11 µM in assay [1]; 11.2 µM in assay [2] (setting [6]); 32.2 µM in assay [3] (setting [7]); 12.2 µM in assay [4] (setting [8]); 9.98 µM in assay [5] (setting [9]).
For the compound `CC[N+](C)(CC)CC(=O)N1N=C(C)CC1c1ccccc1OC` (stereo not given), the IC50 was determined as 3.44 µM in assay [1]; 4.17 µM in assay [2] (setting [6]); 3.67 µM in assay [3] (setting [7]); 3.32 µM in assay [4] (setting [8]); 5.15 µM in assay [5] (setting [9]).
In the same order, the values of `COc1ccc(NCC(=O)N2N=C(C)CC2c2ccccc2O)cc1` (stereo not given) are 22.3 µM, 51.6 µM, 39.1 µM, 9.87 µM and 45.5 µM.
Regarding `CC1=NN(C(=O)CN2CCN(C(=O)OC(C)(C)C)CC2)C(c2ccccc2O)C1` (stereo not given), the IC50 in assay [1] came to 6.77 µM; in assay [2] (setting [6]), 3.44 µM; in assay [3] (setting [7]) it was 5 µM; in assay [4] (setting [8]) it was 17.6 µM; in assay [5] (setting [9]), 6.74 µM.
The matching figures for `CCC(=O)N1N=C(C)CC1c1cc(Br)cc(Br)c1O` (stereo not given): 18.1 µM, 28.6 µM, 41.4 µM, 38.6 µM and 40.1 µM.
As for `CCN(CC)CC(=O)N1N=C(c2cc3ccccc3oc2=O)CC1c1ccccc1` (stereo not given), the IC50 in assay [1] is 5.57 µM; in assay [2] (setting [6]), 6.41 µM; in assay [3] (setting [7]) it was 11.4 µM; in assay [4] (setting [8]) it was 8.52 µM; in assay [5] (setting [9]), 3.5 µM.
The matching figures for `C=CCN(CC=C)CC(=O)N1N=C(C)CC1c1cc(Br)ccc1O` (stereo not given): 11.8 µM, 3.09 µM, 7.87 µM, 10.2 µM and 4.95 µM.
The matching figures for `CCCCCCN(CCCCCC)CC(=O)N1N=C(c2cc3ccccc3oc2=O)CC1c1ccccc1C(F)(F)F` (stereo not given): 4.77 µM, 6.03 µM, 12 µM, 6.87 µM and 12.2 µM.
The matching figures for `CC(C)NCC(=O)N1N=C(c2cc3ccccc3oc2=O)CC1c1ccccc1` (stereo not given): 3.52 µM, 1.87 µM, 6 µM, 10.3 µM and 2.21 µM.
Turning to `O=C(CN1CCC(Cl)CC1)N1N=C(c2cc3ccccc3oc2=O)CC1c1ccccc1` (stereo not given), the IC50 in assay [1] is 57.8 µM; in assay [2] (pc-3) it was “Not Active”; in assay [3] (hepg2), “Not Active”; in assay [4] (mgc-803), “Not Active”; in assay [5] (setting [9]) it was 24.2 µM.
On to `O=C(CN1CCOCC1)N1N=C(c2cc3ccccc3oc2=O)CC1c1ccccc1C(F)(F)F` (stereo not given), for which the half-inhibitory concentration (IC50) was 3.03 µM in assay [1]; 12.1 µM in assay [2] (setting [6]); 21 µM in assay [3] (setting [7]); 10 µM in assay [4] (setting [8]); 14.2 µM in assay [5] (setting [9]).
For the compound `CC(=O)Oc1ccccc1C1CC(C)=NN1C(=O)CN1CCCCC1C` (stereo not given), the half-maximal inhibitory concentration (IC50) in assay [1] is 6.2 µM; in assay [2] (setting [6]), 11.1 µM; in assay [3] (hepg2), “Not Active”; in assay [4] (setting [8]) it was 5.14 µM; in assay [5] (setting [9]), 17.9 µM.
The matching figures for `O=c1oc2ccccc2cc1C1=NN(S(=O)(=O)c2ccc([N+](=O)[O-])cc2)C(c2ccccc2)C1` (stereo not given): 31.3 µM, 46.6 µM, “Not Active”, 41.2 µM and 37 µM.
As to `NC(=O)C1CCN(CC(=O)N2N=C(c3cc4ccccc4oc3=O)CC2c2ccccc2)CC1` (stereo not given), the IC50 in assay [1] was found to be 31.2 µM; in assay [2] (setting [6]), 8.31 µM; in assay [3] (setting [7]), 19.3 µM; in assay [4] (setting [8]) it was 21.5 µM; in assay [5] (setting [9]), 18.5 µM.
In the same order, the values of `CC(=O)Oc1ccccc1C1CC(C)=NN1C(=O)CN1CCCCC1` (stereo not given) are 2.12 µM, 4.07 µM, 19 µM, 4.89 µM and 12.8 µM.
The matching figures for `CC1=NN(C(=O)CCc2ccccc2)C(c2ccccc2O)C1` (stereo not given): 11 µM, 9.38 µM, 20.6 µM, 24.1 µM and 25.7 µM.
In the same order, the values of `CCCN(CCC)CC(=O)N1N=C(C)CC1c1cc(Br)ccc1O` (stereo not given) are 9.94 µM, 19 µM, 9.81 µM, 20.2 µM and 15.3 µM.
For the compound `O=C(c1ccccc1Cl)N1N=C(c2cc3ccccc3oc2=O)CC1c1ccccc1` (stereo not given), the IC50 in assay [1] worked out at 13.1 µM; in assay [2] (setting [6]), 6.37 µM; in assay [3] (setting [7]), 5.44 µM; in assay [4] (setting [8]), 6.64 µM; in assay [5] (setting [9]) it was 9.3 µM.
Regarding `CNCC(=O)N1N=C(c2cc3ccccc3oc2=O)CC1c1ccccc1` (stereo not given), the IC50 in assay [1] came to 3.15 µM; in assay [2] (setting [6]), 2.3 µM; in assay [3] (setting [7]), 24 µM; in assay [4] (setting [8]), 12.8 µM; in assay [5] (setting [9]) it was 4.22 µM.
As to `CCCNCC(=O)N1N=C(c2cc3ccccc3oc2=O)CC1c1ccccc1` (stereo not given), the IC50 in assay [1] came to 9.32 µM; in assay [2] (setting [6]) it was 7.27 µM; in assay [3] (setting [7]), 10.8 µM; in assay [4] (setting [8]), 4.88 µM; in assay [5] (setting [9]), 25.2 µM.
In the same order, the values of `COc1ccccc1C1CC(C)=NN1C(=O)CN1CCC(OC)CC1` (stereo not given) are 8.4 µM, 27.2 µM, 22 µM, 9.55 µM and 18.8 µM.
The matching figures for `CC1=NN(C(=O)CCl)C(c2cc(Br)ccc2O)C1` (stereo not given): 3.17 µM, 8.89 µM, 16.3 µM, 13.5 µM and 32.3 µM.
For `O=C(CN1CCC(c2ccccc2)CC1)N1N=C(c2cc3ccccc3oc2=O)CC1c1ccccc1` (stereo not given), the IC50 in assay [1] is 35.7 µM; in assay [2] (pc-3) it was “Not Active”; in assay [3] (hepg2), “Not Active”; in assay [4] (mgc-803) it was “Not Active”; in assay [5] (bcap37), “Not Active”.
Take `CC1=NN(C(=O)COc2ccc(Cl)cc2)C(c2ccccc2O)C1` (stereo not given): the IC50 in assay [1] was 54.4 µM; in assay [2] (setting [6]), 38.8 µM; in assay [3] (hepg2), “Not Active”; in assay [4] (mgc-803) it was “Not Active”; in assay [5] (bcap37), “Not Active”.
For `CC1=NN(C(=O)CN2CCN(C)CC2)C(c2ccccc2O)C1` (stereo not given), the IC50 in assay [1] is 2.1 µM; in assay [2] (setting [6]), 11.8 µM; in assay [3] (hepg2), “Not Active”; in assay [4] (setting [8]), 7.85 µM; in assay [5] (setting [9]), 6.21 µM.
With `CC(=O)Oc1ccccc1C1CC(C)=NN1C(=O)CN1CCC(C(C)=O)CC1` (stereo not given), the IC50 in assay [1] was 3.54 µM; in assay [2] (setting [6]) it was 6.8 µM; in assay [3] (setting [7]) it was 7.8 µM; in assay [4] (setting [8]), 4.12 µM; in assay [5] (setting [9]), 20.1 µM.
In the same order, the values of `O=C(c1ccccc1)N1N=C(c2cc3ccccc3oc2=O)CC1c1ccccc1` (stereo not given) are 8.74 µM, 5.87 µM, 36.6 µM, 12.7 µM and 32.2 µM.
In the same order, the values of `CCNCC(=O)N1N=C(c2cc3ccccc3oc2=O)CC1c1ccccc1` (stereo not given) are 6.68 µM, 5.58 µM, 30.6 µM, 26.6 µM and 6.49 µM.
